From ChEMBL document CHEMBL1208665, “Discovery of new 1,3,5-triazine scaffolds with potent activity against Mycobacterium tuberculosis H37Rv” (Eur J Med Chem, 2010) come the findings set out here.

Converted amounts (≈) assume the structure as drawn. Where only a bound is given, the exact number is not on record here.

One may read the MIC as the smallest concentration in the dilution series that meets the test's criterion for growth inhibition.

The test system of this experiment is Mycobacterium tuberculosis. Nature of the experiment: Antimycobacterial activity against Mycobacterium tuberculosis H37Rv […] after 4 weeks. Format: functional. Summed up: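 Agar-slant dilution against H37Rv. Compounds from 1.0 mg/mL DMSO stock, two-fold serial dilutions, were incorporated into OADC-supplemented medium (2 mL/tube final) and solidified slanted. Inoculum spread on the surface, incubated 37 °C for 4 weeks. Drug-free tubes served as control. MIC is the lowest concentration giving complete growth inhibition relative to the inoculum used.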
`CCNC1CN(c2nc(N3CCCCC3)nc(N3CCOC(NCC)C3)n2)CCO1` (stereo not given): the MIC is > 12.5 µg/mL.

For the molecule `CN(C)CCNc1nc(NCCN(C)C)nc(N2CCCc3ccccc32)n1`, the MIC is > 12.5 µg/mL.

Turning to `CCNc1nc(NCC)nc(N2CCCc3ccccc32)n1`, the MIC was > 12.5 µg/mL.

As to `CCNc1nc(NCC)nc(N2CCCCC2)n1`, the MIC is > 12.5 µg/mL.

On to `CC(C)(C)Nc1nc(NC(C)(C)C)nc(N2CCCCC2)n1`, for which the MIC was > 12.5 µg/mL.

`CCCNC1COCCN1c1nc(Nc2nc(SC)cc(-c3cc(OC)c(OC)c(OC)c3)n2)nc(N2CCOCC2NCCC)n1` (stereo not given) displayed an MIC of 12.5 µg/mL (≈ 18.6 µM).

Regarding `CN(C)CCNc1nc(NCCN(C)C)nc(N2CCCCC2)n1`, the MIC is > 12.5 µg/mL.

On to `CCN(CC)CCNc1nc(NCCN(CC)CC)nc(N2CCCCC2)n1`, for which the MIC was > 12.5 µg/mL.

For the molecule `O=C(NNc1nc(Nc2ccccc2)nc(N2CCCCC2)n1)c1ccncc1`, the minimal inhibitory concentration (MIC) is > 12.5 µg/mL.

Consider `O=C(NNc1nc(Nc2ccccc2)nc(Nc2ccccc2)n1)c1ccncc1`, for which the MIC was > 12.5 µg/mL.

`COc1ccc(-c2cc(SC)nc(Nc3nc(NCCN(C)C)nc(NCCN(C)C)n3)n2)cc1OC`: the minimum inhibitory concentration (MIC) was found to be 6.25 µg/mL (≈ 11.8 µM).

For `CC(C)(C)Nc1nc(NNC(=O)c2ccncc2)nc(Nc2ccccc2)n1`, the MIC was > 12.5 µg/mL.

As to `NN(C(=O)c1ccncc1)c1nc(Nc2ccccc2)nc(N(N)C(=O)c2ccncc2)n1`, the MIC is > 12.5 µg/mL.

Turning to `CN1CCN(c2nc(N3CCc4ccccc4C3)nc(N3CCc4ccccc4C3)n2)CC1`, the MIC is 6.25 µg/mL (≈ 14.2 µM).

With `CC(C)Nc1nc(NC(C)C)nc(N2CCCCC2)n1`, the MIC came out at 12.5 µg/mL (≈ 44.9 µM).

The molecule `CCCCNc1nc(NNC(=O)c2ccncc2)nc(N2CCCc3ccccc32)n1` yielded an MIC of 6.25 µg/mL (≈ 14.9 µM).

For `CC(C)(C)Nc1nc(NNC(=O)c2ccncc2)nc(N2CCCc3ccccc32)n1`, the MIC turned out to be 3.12 µg/mL (≈ 7.46 µM).

Molecule `CC(C)(C)Nc1nc(NNC(=O)c2ccncc2)nc(N2CCCCC2)n1` registered an MIC of 6.25 µg/mL (≈ 16.9 µM).

`O=C(NNc1nc(N2CCCCC2)nc(N2CCCCC2)n1)c1ccncc1` showed an MIC of 6.25 µg/mL (≈ 16.3 µM).

Take `O=C(NNc1nc(Nc2ccccc2)nc(NC2CCCCC2)n1)c1ccncc1`: the MIC was determined as 6.25 µg/mL (≈ 15.5 µM).

On to `CCCCNc1nc(NNC(=O)c2ccncc2)nc(Nc2ccccc2)n1`, for which the MIC is 6.25 µg/mL (≈ 16.5 µM).

On to `CC(C)Nc1nc(NNC(=O)c2ccncc2)nc(Nc2ccccc2)n1`, for which the MIC came to 6.25 µg/mL (≈ 17.2 µM).

For the molecule `CCN(CC)CCNc1nc(N)nc(Nc2nc(SC)cc(-c3cc(OC)c(OC)c(OC)c3)n2)n1`, the MIC was > 12.5 µg/mL.

Consider `CCNC1CN(c2nc(Nc3nc(SC)cc(-c4ccc(OC)c(OC)c4)n3)nc(N3CCOC(NCC)C3)n2)CCO1` (stereo not given), for which the MIC is > 12.5 µg/mL.

For the molecule `CCCNC1COCCN1c1nc(Nc2nc(SC)cc(-c3ccc(OC)c(OC)c3)n2)nc(N2CCOCC2NCCC)n1` (stereo not given), the MIC is > 12.5 µg/mL.

For the molecule `CCNC1CN(c2cc(-c3cc(OC)c(OC)c(OC)c3)nc(N)n2)CCO1` (stereo not given), the MIC is > 12.5 µg/mL.

`CCCNC1COCCN1c1cc(-c2cc(OC)c(OC)c(OC)c2)nc(N)n1` (stereo not given): the MIC was > 12.5 µg/mL.

`CCCCNc1cc(-c2cc(OC)c(OC)c(OC)c2)nc(N)n1`: the minimal inhibitory concentration (MIC) was > 12.5 µg/mL.

On to `CCNC1CN(c2nc(N3CCCc4ccccc43)nc(N3CCCc4ccccc43)n2)CCO1` (stereo not given), for which the MIC is > 12.5 µg/mL.

Consider `CCCNC1COCCN1c1nc(N2CCCc3ccccc32)nc(N2CCCc3ccccc32)n1` (stereo not given), for which the minimal inhibitory concentration (MIC) was > 12.5 µg/mL.

As for `CC(C)(C)Nc1nc(N2CCCc3ccccc32)nc(N2CCCc3ccccc32)n1`, the MIC is > 12.5 µg/mL.

Take `CN1CCN(c2nc(N3CCCc4ccccc43)nc(N3CCCc4ccccc43)n2)CC1`: the MIC is > 12.5 µg/mL.

For `CCN(CC)CCNc1nc(N2CCCc3ccccc32)nc(N2CCCc3ccccc32)n1`, the minimum inhibitory concentration (MIC) is > 12.5 µg/mL.

Turning to `c1ccc2c(c1)CCCN2c1nc(N2CCOCC2)nc(N2CCCc3ccccc32)n1`, the MIC is > 12.5 µg/mL.

Regarding `CCCNC1COCCN1c1nc(N2CCc3ccccc3C2)nc(N2CCc3ccccc3C2)n1` (stereo not given), the MIC is > 12.5 µg/mL.

Regarding `CC(C)(C)Nc1nc(N2CCc3ccccc3C2)nc(N2CCc3ccccc3C2)n1`, the MIC was > 12.5 µg/mL.

On to `CCN(CC)CCNc1nc(N2CCc3ccccc3C2)nc(N2CCc3ccccc3C2)n1`, for which the MIC is > 12.5 µg/mL.

As for `c1ccc2c(c1)CCN(c1nc(N3CCOCC3)nc(N3CCc4ccccc4C3)n1)C2`, the MIC was > 12.5 µg/mL.

`CCCNc1nc(NCCC)nc(N2CCCc3ccccc32)n1`: the MIC is > 12.5 µg/mL.

Turning to `CC(C)Nc1nc(NC(C)C)nc(N2CCCc3ccccc32)n1`, the MIC was > 12.5 µg/mL.

With `CC(C)(C)Nc1nc(NC(C)(C)C)nc(N2CCCc3ccccc32)n1`, the MIC is > 12.5 µg/mL.

Consider `CCN(CC)CCNc1nc(NCCN(CC)CC)nc(N2CCCc3ccccc32)n1`, for which the MIC was > 12.5 µg/mL.

The molecule `CCN1CCN(c2nc(Nc3nc(SC)cc(-c4ccc(OC)c(OC)c4)n3)nc(N3CCN(CC)CC3)n2)CC1` displayed an MIC of 12.5 µg/mL (≈ 21.5 µM).

For `COc1cc(-c2cc(N3CCN(C)CC3)nc(N)n2)cc(OC)c1OC`, the minimal inhibitory concentration (MIC) was > 12.5 µg/mL.

As for `CCCNc1nc(NCCC)nc(Nc2nc(SC)cc(-c3cc(OC)c(OC)c(OC)c3)n2)n1`, the MIC was > 12.5 µg/mL.

Turning to `COc1cc(-c2cc(SC)nc(Nc3nc(N4CCOCC4)nc(N4CCOCC4)n3)n2)cc(OC)c1OC`, the MIC was > 12.5 µg/mL.

As for `CCCNc1nc(NCCC)nc(Nc2nc(SC)cc(-c3ccc(OC)c(OC)c3)n2)n1`, the MIC was > 12.5 µg/mL.

In the case of `COc1cc(-c2cc(N3CCOCC3)nc(N)n2)cc(OC)c1OC`, the MIC is > 12.5 µg/mL.

Molecule `CCN1CCN(c2nc(Nc3nc(SC)cc(-c4cc(OC)c(OC)c(OC)c4)n3)nc(N3CCN(CC)CC3)n2)CC1` came in with a minimal inhibitory concentration (MIC) of 12.5 µg/mL (≈ 20.5 µM).

The molecule `COc1cc(-c2cc(SC)nc(Nc3nc(N4CCN(C)CC4)nc(N4CCN(C)CC4)n3)n2)cc(OC)c1OC` yielded an MIC of 12.5 µg/mL (≈ 21.5 µM).

As to `COc1ccc(-c2cc(SC)nc(Nc3nc(N4CCN(C)CC4)nc(N4CCN(C)CC4)n3)n2)cc1OC`, the MIC was > 12.5 µg/mL.

Consider `CCN(CC)CCNc1nc(NCCN(CC)CC)nc(Nc2nc(SC)cc(-c3ccc(OC)c(OC)c3)n2)n1`, for which the MIC is 6.25 µg/mL (≈ 10.7 µM).

Molecule `COc1ccc(-c2cc(SC)nc(Nc3nc(NC(C)(C)C)nc(NC(C)(C)C)n3)n2)cc1OC` returned an MIC of 6.25 µg/mL (≈ 12.5 µM).

Turning to `COc1ccc(-c2cc(SC)nc(Nc3nc(N4CCCCC4)nc(N4CCCCC4)n3)n2)cc1OC`, the MIC was > 12.5 µg/mL.

`COc1ccc(-c2cc(SC)nc(Nc3nc(NC(C)C)nc(NC(C)C)n3)n2)cc1OC` displayed an MIC of 12.5 µg/mL (≈ 26.6 µM).

As to `COc1ccc(-c2cc(SC)nc(Nc3nc(N4CCOCC4)nc(N4CCOCC4)n3)n2)cc1OC`, the MIC is > 12.5 µg/mL.

With `COc1cc(-c2cc(N3CCCCC3)nc(N)n2)cc(OC)c1OC`, the minimal inhibitory concentration (MIC) is > 12.5 µg/mL.

As to `CCN(CC)CCNc1cc(-c2cc(OC)c(OC)c(OC)c2)nc(N)n1`, the MIC was > 12.5 µg/mL.

Molecule `COc1cc(-c2cc(SC)nc(Nc3nc(N4CCCCC4)nc(N4CCCCC4)n3)n2)cc(OC)c1OC` registered an MIC of 6.25 µg/mL (≈ 11.3 µM).

Take `CCCCNc1nc(NCCCC)nc(Nc2nc(SC)cc(-c3cc(OC)c(OC)c(OC)c3)n2)n1`: the MIC was > 12.5 µg/mL.
